Assay outcomes deposited in PubChem BioAssay by The Scripps Research Institute Molecular Screening Center.
VIM-2 inhibitor: VIM-2 metallo-beta-lactamase inhibitors, primary screen, biochemical, epi-absorbance readout, Pseudomonas aeruginosa enzyme; actives 0.89% (n = 290,000); inhibition, % at 5.6 µM; purified VIM-2, nitrocefin hydrolysis, epi-absorbance fluorescence;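 active means inhibition above the mean of all tested compounds plus 3 SD, cutoff set per screening run, cut at about 7.5% in these data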;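 further: red hydrolysis product quenches plate fluorescence so inhibitors raise well fluorescence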
IMP-1 inh: IMP-1 metallo-beta-lactamase inhibitors, primary screen, biochemical, epi-absorbance readout, Pseudomonas aeruginosa enzyme; metallo-beta-lactamase IMP-1 (Pseudomonas aeruginosa); purified IMP-1, nitrocefin hydrolysis, epi-absorbance fluorescence; inhibition, % at 5.6 µM; actives 0.45% (n = 290,000); AID 1556, 2009;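 active means inhibition above the mean plus 3 SD of all compounds in the same screening run, cut at about 4.5% in these data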
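Test system: recombinant IMP-1 enzyme, purified / Medium: HEPES buffer pH 7.1 with ZnSO4 and Brij 35 / Doses: single dose, 5.6 µM / Times: 25 °C, 15 min preincubation, 25 min reaction / Detection: Epi-absorbance via hydrolysed-nitrocefin quenching of white-plate fluorescence, 480/530 nm, EDTA stop / Evaluation: percent inhibition from optical density relative to buffer-blank wells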
PfM18AAP inh: PfM18AAP inhibitors, malaria aminopeptidase, primary screen, biochemical, QFRET, recombinant enzyme; M18 aspartyl aminopeptidase (Plasmodium falciparum 3D7); H-Glu-NHMec fluorogenic cleavage; inhibition, % at 7.35 µM; actives 1.2% (n = 290,000); AID 1822, 2009;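 active means inhibition above the campaign mean inhibition over all tested compounds plus 3 SD, cut at about 28% in these data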
sPLA2-III inh: human group III sPLA2 inhibitors, primary screen, biochemical, QFRET, BODIPY PC-A2 liposome substrate. QFRET BODIPY PC-A2 liposome hydrolysis, fluorescence. inhibition, % at 12.2 µM. actives 0.56% (n = 370,000). AID 743126, 2013;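 active means inhibition above mean plus 3 SD of compounds lying within the high and low control bounds, cut at about 19% in these data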
Target sequence (Q9NZ20 whole entry, looked up): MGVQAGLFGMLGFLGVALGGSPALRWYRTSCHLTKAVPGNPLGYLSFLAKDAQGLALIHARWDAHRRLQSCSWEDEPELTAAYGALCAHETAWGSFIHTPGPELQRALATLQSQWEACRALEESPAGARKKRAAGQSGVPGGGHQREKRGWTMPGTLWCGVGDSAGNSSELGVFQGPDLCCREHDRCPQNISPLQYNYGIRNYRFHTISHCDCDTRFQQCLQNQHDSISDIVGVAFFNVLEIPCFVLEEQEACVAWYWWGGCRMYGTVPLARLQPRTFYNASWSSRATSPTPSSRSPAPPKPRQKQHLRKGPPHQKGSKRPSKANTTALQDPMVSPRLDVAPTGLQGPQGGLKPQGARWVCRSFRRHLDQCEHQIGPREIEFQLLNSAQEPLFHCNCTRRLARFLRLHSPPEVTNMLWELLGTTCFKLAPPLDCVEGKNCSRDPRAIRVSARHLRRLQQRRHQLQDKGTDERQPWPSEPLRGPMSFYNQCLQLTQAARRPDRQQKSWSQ
Large screens that a line does not name were inactive. Most compounds without a hit are left out; they make up all but 2.4% or so of the library.

Cc1nc(N)sc1-c1csc(Nc2ncccn2)n1	IMP-1 inh 27
COc1ccc(CNC(=S)N/N=C/c2ccc(OC)c(OC)c2)cc1	none
CSc1nc(NCC(C)C)c2c3c(sc2n1)CN(C)CC3	VIM-2 inhibitor 8.4
CC1=NN(C2=NS(=O)(=O)c3ccccc32)C(C)(O)C1 (stereo not given)	PfM18AAP inh 31.0
O=C(O)CC/C(=C\c1ccc(Cl)c([N+](=O)[O-])c1)c1nc2ccccc2s1	VIM-2 inhibitor 9.2
c1ccc2c(c1)ncn2Cc1nnc2sc(-c3ccc4c(c3)OCO4)nn12	VIM-2 inhibitor 9.6
CC(C)CN1C(=O)N2Cc3ccccc3C2CS1(=O)=O (stereo not given)	none (no result: VIM-2 inhibitor, IMP-1 inh, PfM18AAP inh)
O=C(O)c1cccc(S(=O)(=O)Nc2ccc3[nH]c(=O)[nH]c3c2)c1	none
N=c1c(-c2nc3ccccc3[nH]2)cc(C(=O)c2cccs2)nn1-c1ccccc1	none (no result: sPLA2-III inh)
CCCCC#CC(CC)NCc1ccc(OC)cc1OC (stereo not given)	none (no result: VIM-2 inhibitor, IMP-1 inh, PfM18AAP inh)
Cc1c(Cc2ccccc2)c(=O)oc2c(CN(C)C)c(O)c(Cl)cc12	IMP-1 inh 4.7
O=C1N=c2ccccc2=C1c1sc(Nc2cccc(O)c2)nc1O	none
CC1=C(C)CS(=O)N(S(=O)(=O)c2ccccc2)C1 (stereo not given)	none
Cc1ccc(-c2nn(C)c(=O)c3ccccc23)cc1CNS(C)(=O)=O	none
O=C1OC(/C(=C\Nc2cc(Cl)ccc2O)[N+](=O)[O-])c2ccccc21 (stereo not given)	PfM18AAP inh 41.3
Cc1oc2c(C)c3oc(=O)c(CCC(=O)NCCCCCC(=O)O)c(C)c3cc2c1C	none
Cn1c2ccc(F)cc2c2nnc(SCC(=O)Nc3cccc(O)c3)nc21	VIM-2 inhibitor 8.8
CCOC(=O)C1CCN(c2nc(C)nc3c2oc2ccccc23)CC1	none (no result: VIM-2 inhibitor, IMP-1 inh, PfM18AAP inh)
CCOC(=O)/C=C/C(=O)OCC(=O)Nc1ccc(Cl)cn1	none
CCOC(=O)[C@@]12CCCC3=C1N(CCC3)C(=O)[C@H]2CC(=O)NCCCOC	none (no result: VIM-2 inhibitor, IMP-1 inh, PfM18AAP inh)
CCOC(=O)C1CCCN(c2nc(C)nc3c2oc2ccccc23)C1 (stereo not given)	VIM-2 inhibitor 10
COc1ccccc1N1CCc2c(C)nc3c(OC)cccc3c21	VIM-2 inhibitor 12 (no result: sPLA2-III inh)
O=C(O)c1ccc(S(=O)(=O)N2CCCC2)cc1	none
Cc1cc(C(F)(F)F)c2c(=O)[nH]c(=O)n(Cc3ccccc3)c2n1	IMP-1 inh 7.3
CC(C)(N[C@@H](Cc1c[nH]c2ccccc12)C(=O)NCCCc1ccccc1)C(=O)NCc1ccccc1	none (no result: VIM-2 inhibitor, IMP-1 inh, PfM18AAP inh)
CCOc1ccc(C(=O)NC(=S)Nc2ccc(NC(=O)c3ccco3)cc2)cc1[N+](=O)[O-]	none
N=C1SCC(=O)N1/N=C/c1ccccc1	none
COc1ccccc1C(=O)NNc1ncc(C)s1	PfM18AAP inh 31
CCOc1ccc(/C=N/Nc2nc(C)cs2)c(O)c1	PfM18AAP inh 28.5
O=Cc1cc(N=Nc2cccc(C(=O)O)c2)ccc1O	IMP-1 inh 12.9
O=C1OC(Nc2ccc(F)cc2F)c2ccccc21 (stereo not given)	none
O=C1OC(/C(=C\Nc2ccc(F)cc2F)[N+](=O)[O-])c2ccccc21 (stereo not given)	PfM18AAP inh 47.4
O=C(O)CC/C(=C\c1ccc2c(c1)OCO2)c1nc2ccccc2s1	VIM-2 inhibitor 11
Brc1ccc(-c2csc(/N=C/N3CCCC3)n2)cc1	none
O=C1N=c2ccccc2=C1c1sc(Nc2ccc(O)cc2)nc1O	IMP-1 inh 5.1
COc1ccccc1NC(=O)COc1ccc(-c2nn(C)c(=O)c3ccccc23)cc1	none
CC1(C)CC(=O)c2cnc(NCC3CCCO3)nc2C1 (stereo not given)	IMP-1 inh 6.0
COc1ccc(C(C[N+](=O)[O-])c2c(C)[nH]n(-c3ccccc3)c2=O)cc1 (stereo not given)	PfM18AAP inh 45
COC(=O)C1CN(Cc2ccc(F)cc2)CCS(=O)(=O)N1Cc1cn(CCOC(C)=O)nn1 (stereo not given)	none (no result: VIM-2 inhibitor, IMP-1 inh, PfM18AAP inh)
O=C(CSc1nnc(NC(=O)c2cccc(F)c2)s1)NC1CCCC1	VIM-2 inhibitor 11.3
COc1ccc(OC)c(N2CC(O)=C(c3nc4ccccc4s3)C2=N)c1	IMP-1 inh 4.5
CC(=O)Nc1cccc(NC(=O)c2cc(-c3cccnc3)nc3ccc(Cl)cc23)c1	none
CC(C)NC(=S)N/N=C/c1ccccc1[N+](=O)[O-]	none
COC(=O)C1CN(Cc2ccc(OC)cc2)CCS(=O)(=O)N1Cc1cn(Cc2ccccc2)nn1 (stereo not given)	none (no result: VIM-2 inhibitor, IMP-1 inh, PfM18AAP inh)
O=C(CSc1nc2nc(-c3cccs3)cc(C(F)(F)F)c2c(=O)[nH]1)NCc1ccco1	VIM-2 inhibitor 8.1, PfM18AAP inh 28.3
O=C(C1CCCO1)N1CCN(C2=Nc3ccccc3Sc3ccccc32)CC1 (stereo not given)	none (no result: VIM-2 inhibitor, IMP-1 inh, PfM18AAP inh)
Cc1cc(Oc2ccc(=O)n(C)n2)nc(=S)[nH]1	PfM18AAP inh 28 (no result: sPLA2-III inh)
CCOC(=O)c1cnn(-c2ccc(C(F)(F)F)cn2)c1N	none
O=C(O)Cc1sc(NC2CCCCC2)nc1-c1ccc(Cl)cc1	IMP-1 inh 5.3
